Results from different studies.
pIC50: −log10 of the molar value.
SLC47A2: Multidrug and toxin extrusion protein 2 (SLC47A2, Homo sapiens, UniProt Q86VL8)
CYP2A6: Cytochrome P450 2A6 (CYP2A6, Homo sapiens, UniProt P11509)
BCKDK: Branched-chain alpha-ketoacid dehydrogenase kinase (BCKDK, Homo sapiens, UniProt O14874)
PTPN7: Tyrosine-protein phosphatase non-receptor type 7 (PTPN7, Homo sapiens, UniProt P35236)
HDAC8: Histone deacetylase 8 (HDAC8, Homo sapiens, UniProt Q9BY41)
RARG: Retinoic acid receptor gamma (RARG, Homo sapiens, UniProt P13631)
murD: UDP-N-acetylmuramoylalanine--D-glutamate ligase (murD, Escherichia coli K-12, UniProt P14900)
PDE8A: High affinity cAMP-specific and IBMX-insensitive 3',5'-cyclic phosphodiesterase 8A (PDE8A, Homo sapiens, UniProt O60658)
ALOX5: Polyunsaturated fatty acid 5-lipoxygenase (ALOX5, Homo sapiens, UniProt P09917)

SMILES	target	assay	test system	conditions	pIC50
C[C@@H]1CCO[C@H]2Cn3cc(C(=O)NCc4ccc(F)cc4F)c(=O)c(O)c3C(=O)N12	SLC47A2	transporter uptake, inhibitor, radiometric	HEK293	5 min, pH 8.5	4.61
CCc1cc(/C(C)=N/OCc2ccc(C3CCCCC3)c(C(F)(F)F)c2)ccc1CN1CC(C(=O)O)C1	CYP2A6	enzyme activity, inhibitor	human, liver microsomes	20 min	< 5.96
CCCc1nc2c(n1Cc1ccc(-c3ccccc3-c3nnn[nH]3)cc1)C(=O)CCCC2	BCKDK	enzyme activity, inhibitor	–	–	6.17
CCCCCCCCCCCCCCCc1cccc(O)c1C(=O)O	Histone acetyltransferase KAT2B (KAT2B, Homo sapiens, UniProt Q92831)	enzyme activity, inhibitor, radiometric	–	–	< 3.70
O=C(O)c1cc(O)c2c(c1)[C@H]([C@H]1c3cc(C(=O)O)cc(O)c3C(=O)c3c(O[C@@H]4O[C@H](CO)[C@@H](O)[C@H](O)[C@H]4O)cccc31)c1cccc(O[C@@H]3O[C@H](CO)[C@@H](O)[C@H](O)[C@H]3O)c1C2=O	PTPN7	enzyme activity, inhibitor, fluorescence	–	–	6.00
O=c1cc(-c2ccc(O)c(O)c2)oc2cc(O)cc(O)c12	HDAC8	enzyme activity, inhibitor	–	–	5.16
NC(=O)c1ccc[n+]([C@@H]2O[C@H](COP(=O)([O-])OP(=O)(O)OC[C@H]3O[C@@H](n4cnc5c(N)ncnc54)[C@H](O)[C@@H]3O)[C@@H](O)[C@H]2O)c1	Protein mono-ADP-ribosyltransferase PARP10 (PARP10, Homo sapiens, UniProt Q53GL7)	enzyme activity, inhibitor	–	–	3.34
C=CC(=O)Nc1cc(Nc2nccc(Nc3cc(Cl)c(F)cc3C(C)(C)O)n2)c(OC)cc1N1CC[C@@H](N(C)C)C1	CYP2A6	enzyme activity, inhibitor	human, liver microsomes	–	< 4.52
CCCCC(=O)N(Cc1ccc(-c2ccccc2-c2nnn[nH]2)cc1)[C@H](C(=O)O)C(C)C	BCKDK	enzyme activity, inhibitor	–	–	5.78
CC(C)c1cccc2c(/C=C/c3ccccc3)cc(-c3ccc(-c4ccc(C(=O)O)cc4)[nH]3)nc12	RARG	reporter gene, antagonist	–	–	< 5.48
CCCC[C@@H](C(=O)N[C@@H](CC(=O)O)C(=O)N(C)[C@@H](Cc1ccccc1)C(N)=O)N(C)C(=O)[C@H](Cc1c[nH]c2ccccc12)NC(=O)CNC(=O)[C@H](Cc1ccc(O)cc1)NC(=O)[C@H](C)NC(=O)[C@@H](CCC(=O)O)NC(=O)CN1CCN(CC(=O)O)CCN(CC(=O)O)CCN(CC(=O)O)CC1	Gastrin/cholecystokinin type B receptor (Rattus norvegicus, UniProt P30553)	ligand displacement, radioligand	–	–	8.34
O=C(Nc1ccc(C=NNS(=O)(=O)c2ccc3ccccc3c2)cc1)c1ccccc1Br	murD	enzyme activity, inhibitor, absorbance	–	–	4.26
COC(=O)[C@]1(O)C[C@@H](O)[C@@H](O)[C@H](OC(=O)/C=C/c2ccc(O)c(O)c2)C1	HDAC8	enzyme activity, inhibitor	–	–	5.09
CSc1ccc(/C=C2/C(C)=C(CC(=O)O)c3cc(F)ccc32)cc1	PDE8A	enzyme activity, inhibitor	–	–	< 4.00
CCCc1nc2c(C)cc(-c3nc4ccccc4n3C)cc2n1Cc1ccc(-c2ccccc2C(=O)O)cc1	BCKDK	enzyme activity, inhibitor	–	–	< 3.52
O=C(Nc1ccccc1C=NNS(=O)(=O)c1ccc2ccccc2c1)c1cc([N+](=O)[O-])cc([N+](=O)[O-])c1	murD	enzyme activity, inhibitor, absorbance	–	–	4.31
CC/C=C\C/C=C\C/C=C\C/C=C\C/C=C\CCCC(=O)O	DNA polymerase (POLA1, Bos taurus, UniProt A0AAA9TD94)	enzyme activity, inhibitor	–	–	4.49

SMILES	target	assay	test system	conditions	pIC50
CCS(=O)(=O)N1CC(CC#N)(n2cc(-c3ncnc4[nH]ccc34)cn2)C1	SLC47A2	transporter uptake, inhibitor, radiometric	–	2 min	4.86
CN1CCN(c2ccc(Nc3ncc4cc(C#N)c(=O)n(C5CCCC5)c4n3)cc2)CC1	TGF-beta receptor type-2 (TGFBR2, Homo sapiens, UniProt P37173)	enzyme activity, inhibitor	–	–	6.91
Cc1cnc(-c2ccc(-c3ccc(NC(=O)Nc4c(F)cc(F)cc4F)cc3F)c3c2C(=O)NC3)[nH]1	Tyrosine-protein kinase Yes (YES1, Homo sapiens, UniProt P07947)	enzyme activity, inhibitor	–	–	8.35
CNC(=O)c1cc2c(Oc3ccc(NC(=O)C4(C(=O)Nc5ccc(F)cc5)CC4)cc3)ccnc2cc1OC	Ephrin type-A receptor 8 (EPHA8, Homo sapiens, UniProt P29322)	enzyme activity, inhibitor, radiometric	–	–	7.47
COc1ccc(C2=NN(C3CCCCCC3)C(=O)[C@@H]3CC=CC[C@H]23)cc1-c1ccc(C(N)=O)cc1 (relative stereo)	PDE8A	enzyme activity, inhibitor	–	–	< 5.00
CCCCCc1cc(O)c(C/C=C(\C)CCC=C(C)C)c(O)c1	ALOX5	enzyme activity in cells, inhibitor	–	–	5.70
Cc1ccc(-c2cc(-c3ccc(-c4ccc(C(=O)O)cc4)[nH]3)nc3c(C(C)C)cccc23)cc1	RARG	reporter gene, antagonist	–	–	< 5.48
O=C(Nc1ccc(C=NNS(=O)(=O)c2ccc3ccccc3c2)cc1)c1ccccc1[N+](=O)[O-]	murD	enzyme activity, inhibitor, absorbance	–	–	4.35
Cc1ccc(C(=O)Nc2ccc(S(=O)(=O)O)c3cc(S(=O)(=O)O)cc(S(=O)(=O)O)c23)cc1NC(=O)c1cccc(NC(=O)Nc2cccc(C(=O)Nc3cc(C(=O)Nc4ccc(S(=O)(=O)O)c5cc(S(=O)(=O)O)cc(S(=O)(=O)O)c45)ccc3C)c2)c1	PTPN7	enzyme activity, inhibitor, fluorescence	–	–	4.52
C=C(C)[C@@H]1CCC(C)=C[C@H]1c1c(O)cc(CCCCC)cc1O	ALOX5	enzyme activity in cells, inhibitor	–	–	< 5.00
CC(C)=CCC[C@@]1(C)C(CC[C@H]2[C@]3(C)CC[C@H](O)C(C)(C)O[C@H]3CC[C@@]2(C)O)=C(C)CC[C@H]1O	ATP-dependent translocase ABCB1 (ABCB1, Homo sapiens, UniProt P08183)	transporter efflux, inhibitor, fluorescence	KB-V1	10 min	4.30 to 4.70
CN(C)CCC=C1c2ccccc2CCc2ccccc21	SLC47A2	transporter uptake, inhibitor, radiometric	HEK293	5 min	< 3.30
O=C(NO)c1ccc(NC(=O)C2(c3ccccc3)CCCC2)c(F)c1	Histone deacetylase 1 (HDAC1, Homo sapiens, UniProt Q13547)	enzyme activity, inhibitor	–	–	6.74
CCCCc1nc(C)c(CC(=S)N(C)C)c(=O)n1Cc1ccc(-c2ccccc2-c2nnn[nH]2)cc1	BCKDK	enzyme activity, inhibitor	–	–	4.28
CCCC[C@H](NC(=O)[C@H](C)c1c(C)[nH]c2ccc(O)cc12)c1ncc(-c2cc3ccccc3nc2OC)[nH]1	Mu-type opioid receptor (OPRM1, Homo sapiens, UniProt P35372)	cell-free assay	–	–	5.34
C=C(C)[C@@H]1CCC(C)=C[C@H]1c1c(O)cc(CCC)cc1O	ALOX5	enzyme activity in cells, inhibitor	–	–	5.12
COc1cc(/C=C2\SC(=O)NC2=O)cc(F)c1OCCNc1nc2c(cnn2C2CCCC2)c(=O)[nH]1	PDE8A	enzyme activity, inhibitor	–	–	7.04
